NLRP3 yeast inh: inhibitors of NALP3 inflammasome in yeast. Yeast reconstituted NLRP3/ASC/caspase-1, beta-gal luminescence, 24 h. inhibition, % at 10 µM. 0.39% of 330,000 active;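 active = inhibition of 50% or more; inactive = inhibition below 50%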
IMP-1 inh: blocks Pseudomonas aeruginosa IMP-1 metallo-beta-lactamase. inhibition, % at 5.6 µM. 0.45% of 290,000 active. purified IMP-1, nitrocefin hydrolysis, epi-absorbance fluorescence;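 active = inhibition above the mean plus 3 SD of all compounds in the same screening run, cut at about 4.5% in these data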
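System: purified recombinant IMP-1 beta-lactamase. Medium: Zinc- and detergent-supplemented HEPES buffer, pH 7.1. Compound: one 5.6 µM dose […]. Schedule: 15 min preincubation plus 25 min reaction at 25 °C. Technique: Epi-absorbance fluorescence, 480 nm excitation, 530 nm emission.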
NALP1 inh: inhibitors of NALP1 inflammasome in yeast; S. cerevisiae NALP1/ASC/caspase-1 growth, X-gal OD620, 72 h; inhibition, % at 10 µM; 0.61% of 280,000 active; in the data active = inhibition mostly above about 24%, no sharp cut-off; inactive = mostly below about 32%
PolyA inhibitor: inhibitors of polyadenylation in S. cerevisiae | S. cerevisiae SKY197-pL101 polyadenylation reporter, beta-gal luminescence; efflux-impaired pdr1/pdr3 knockout yeast; score 100 = 6 SD above DMSO | activity score, % at 12 µM | 0.02% of 300,000 active | AID 1875;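 active = lowest replicate activity score at least 50, where 100 means six control SD above control mean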;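 also: yeast exposed to compound for 9 h at 30 °C; higher score means more reporter readthrough which indicates perturbed polyadenylation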
VIM-2 inh: blocks Pseudomonas aeruginosa VIM-2 metallo-beta-lactamase; purified VIM-2, nitrocefin hydrolysis, epi-absorbance fluorescence; 0.89% of 290,000 active; inhibition, % at 5.6 µM;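 active = inhibition above the mean of all tested compounds plus 3 SD, cutoff set per screening run, cut at about 7.5% in these data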;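 also: red hydrolysis product quenches plate fluorescence so inhibitors raise well fluorescence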
SUMO Mot1 rescue: blocks SUMOylation pathway, rescuing yeast Mot1-301 growth. S. cerevisiae Mot1-301 growth rescue, ATP luminescence, 38.5C; percent above DMSO median, 100 means doubled. growth rescue, % at 18.8 µM. AID 2716. 1% of 320,000 active;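 active = every valid replicate shows activation above 250% relative to neutral control wells; inactive = the rest, any valid replicate at or below 250%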
Of the large screens only hits and unclear results are named; the others gave an inactive call; ! = not confirmed by another sample. Sampled rows, rich in hits. Any-hit rate of the full collection: about 2.9%.

CC1CCC2(CC1)NC(=O)N(CC(=O)NCCc1ccc(F)cc1)C2=O (stereo not drawn)	none (no result: IMP-1 inh, NALP1 inh, PolyA inhibitor, VIM-2 inh, SUMO Mot1 rescue)
CCOC(=O)c1[nH]c2ccc(OC)cc2c1NC(=O)c1ccc2c(c1)OCO2	none
CCN(CC)c1ccc(NC(=O)CCS(=O)(=O)c2ccc(Br)cc2)c(C)c1	IMP-1 inh 23.9
CCOc1ccc(CCNC(=O)C2CCN(c3nnc(-n4cccc4)s3)CC2)cc1OCC	none
COc1ccc2nc(C(C)O)[nH]c2c1 (stereo not drawn)	none
O=C(CSc1nnc(-c2ccc3c(c2)OCO3)n1-c1ccccc1)c1ccccc1	none
COc1ccc(OCC(O)CNC(=O)c2sccc2Cl)cc1 (stereo not drawn)	IMP-1 inh 38
CSc1ccccc1NC(=O)C1CCN(S(C)(=O)=O)CC1	none
O=C(CN(C(=O)CNC(=O)c1ccco1)c1ccc(F)cc1)NC1CCCC1	none
CCCCCCCC[n+]1cccc2c3ccccc3ccc21	none
CSCCC(NC(=O)c1ccccc1Cl)C(=O)N1CC(C)OC(C)C1 (stereo not drawn)	none (no result: IMP-1 inh, NALP1 inh, PolyA inhibitor, VIM-2 inh)
Cc1nc2scc(C)n2c(=O)c1S(=O)(=O)NCc1ccccc1	none
Cn1c(SCC(=O)NCC2CCCO2)nnc1-c1ccc(Cl)cc1 (stereo not drawn)	none (no result: IMP-1 inh, NALP1 inh, PolyA inhibitor, VIM-2 inh)
CCc1ccc(NC(=O)CN(CC(=O)Nc2ccc(CC)cc2)CC(C)O)cc1 (stereo not drawn)	IMP-1 inh 18
Cc1nnc(NC(=O)c2ccccc2Br)s1	SUMO Mot1 rescue 302
Cc1ccc(C(C)C)cc1OCCCCN1CCCC1	SUMO Mot1 rescue 320
Cc1ccccc1-n1c(SCC(=O)N2CCOCC2)nc(O)c(Cc2ccccc2)c1=O	IMP-1 inh 5.2
COc1ccc(NC(=O)COC(=O)CCc2ccc(S(=O)(=O)N3CCOCC3)cc2)cc1Cl	none (no result: IMP-1 inh, NALP1 inh, PolyA inhibitor, VIM-2 inh)
NC(=O)C1CCN(S(=O)(=O)c2cccc(C(=O)O)c2)CC1	IMP-1 inh 32
CC1CC(C)CN(S(=O)(=O)c2ccc(NC(=O)c3ccc(=O)[nH]c3)cc2)C1 (stereo not drawn)	none (no result: IMP-1 inh, NALP1 inh, PolyA inhibitor, VIM-2 inh)
CN1CCN(C(=O)c2ccccc2NC(=O)CCN2C(=O)c3ccccc3C2=O)CC1	SUMO Mot1 rescue 336.2
CCc1ccc(C(=O)NNc2ccc(F)cc2F)cc1	SUMO Mot1 rescue 339 (no result: NALP1 inh)
CC1CC(C)(C)NC(=S)N1CCC(=O)NCc1ccc(F)cc1 (stereo not drawn)	none
CCOc1ccc(S(=O)(=O)N2CCC(C(=O)NCCc3ccc(S(N)(=O)=O)cc3)CC2)cc1	SUMO Mot1 rescue 271
CN1CCN(CC(=O)n2c3c(c4ccccc42)CCCC3)CC1	VIM-2 inh 9.9
Cc1snc(SCC(=O)c2ccc([N+](=O)[O-])cc2)c1C#N	VIM-2 inh 9.5 (no result: PolyA inhibitor, SUMO Mot1 rescue)
COc1cc2ncnc(NCCCN3CCOCC3)c2cc1OC	none (no result: NALP1 inh)
COc1ccc(S(=O)(=O)N2CCN(c3cnccn3)CC2)cc1OC	none (no result: IMP-1 inh, NALP1 inh, PolyA inhibitor, VIM-2 inh)
CCOC(=O)c1ccc2c(c1)nc(SCC(=O)N1CCCCC1)n2CC	SUMO Mot1 rescue 293
Cn1c(/C(C#N)=C/c2cccc(O)c2)nc2ccccc21	NALP1 inh 40.7
CCOc1ccc(S(=O)(=O)N2CCC(C(=O)NCCc3ccc(OC)c(OC)c3)CC2)cc1	none
Cc1cc(O)c(C(C)C)cc1N=Nc1ccccc1C(=O)O	NALP1 inh 37.6
Cc1cc(C)cc(NC(=O)CN(c2ccc(F)cc2)S(C)(=O)=O)c1	IMP-1 inh 7.4
CCCc1cc(=O)[nH]c(SCC(=O)N(CCOC)c2c(N)n(Cc3ccccc3)c(=O)[nH]c2=O)n1	none (no result: IMP-1 inh, NALP1 inh, VIM-2 inh)
O=C1c2cccc3cccc(c23)C(=O)N1c1ccc2ncccc2c1	IMP-1 inh 9.3 (no result: PolyA inhibitor)
CCOc1ccc(CNC(=O)CCn2c(=O)oc3ccccc32)cc1OC	none
COc1cccc(/C=N/NC(=S)Nc2cccc(C(=O)O)c2)c1	VIM-2 inh 9.1
Cc1c(/C(O)=C2/C(=O)C(=O)N(CCN3CCOCC3)C2c2cccnc2)cnn1-c1ccccc1 (stereo not drawn)	SUMO Mot1 rescue 447
C=CCn1c(-c2cccs2)nc2ccccc21	NALP1 inh 24.6 (no result: PolyA inhibitor)
CNC(=S)NNC(=O)c1cccn(Cc2ccc(Cl)cc2Cl)c1=O	SUMO Mot1 rescue 336
O=c1cc(-c2ccccc2)[nH]n2cnnc12	none
CCCOc1ccc(/C(O)=C2/C(=O)C(=O)N(CCN(C)C)C2c2ccncc2)cc1 (stereo not drawn)	none (no result: NALP1 inh, PolyA inhibitor)
Cn1c(=O)cc(SCC(=O)NCCCN2CCOCC2)c2ccccc21	none
C=CCc1c(C)nc(SCc2ccccc2)[nH]c1=O	none
COc1ccc(Cl)cc1Nc1nc(-c2sc(NC(=O)C(C)(C)C)nc2C)cs1	IMP-1 inh 18
Fc1ccc(-n2c(-c3ccc4c(c3)OCO4)n[nH]c2=S)cc1Cl	none
CC(C(=O)N(C)C1CCS(=O)(=O)C1)N1C(=O)/C(=C/c2ccc(F)cc2)SC1=S (stereo not drawn)	none
Cc1ccc(-n2c(SCC(=O)N3CCOCC3)nc(O)c(Cc3ccccc3)c2=O)cc1	none
CCN(CC)S(=O)(=O)c1ccc(N2CCCC2)c(NC(=O)C2=NN(c3ccccc3)C(=O)CC2)c1	none (no result: IMP-1 inh, NALP1 inh, PolyA inhibitor, VIM-2 inh)
O=C(NC1CSCC1OC(=O)c1ccccc1)c1ccccc1 (stereo not drawn)	none (no result: NALP1 inh)
S=C1Cc2ccccc2C(c2ccc(Cl)cc2)N1 (stereo not drawn)	none
C#CCN1C(=O)S/C(=C\c2ccc(-c3ccc(Cl)c(C(=O)O)c3)o2)C1=O	VIM-2 inh 9.3
CSCCC(N=C1NS(=O)(=O)c2ccccc21)C(=O)N1CCCC(C(N)=O)C1 (stereo not drawn)	none (no result: IMP-1 inh, NALP1 inh, VIM-2 inh)
COc1cccc(C2C3=C(CC(C)(C)CC3=O)Nc3n[nH]c(C)c32)c1 (stereo not drawn)	none
CCOc1cc2c(C#N)c(N3CCNCC3)nc(N)c2c(N)n1	VIM-2 inh 8.7
Cc1nnc2c3ccccc3c(-c3ccc(O)cc3)nn12	VIM-2 inh 10
N#Cc1ccccc1S(=O)(=O)N1CCN(CC(O)CN2CCOCC2)CC1 (stereo not drawn)	none (no result: IMP-1 inh, NALP1 inh, PolyA inhibitor, VIM-2 inh)
CCCCCCCCCC[n+]1cccc2c3ccccc3ccc21	NALP1 inh 25.6 (no result: NLRP3 yeast inh, SUMO Mot1 rescue)
N#Cc1cccc2c1-c1ccccc1/C2=N/NC(N)=S	none
COc1ccc2cc(CCNC(=O)c3ccc(S(=O)(=O)N4CCCC4)cc3)c(=O)[nH]c2c1	PolyA inhibitor inconclusive
O=S(=O)(Cc1ccc(Cl)cc1)c1ncc(CO)n1Cc1ccccc1	SUMO Mot1 rescue active
Cc1nn(Cc2ccccc2)c(C)c1/C=N/NC(=O)c1ccccc1O	none
O=Cc1coc2c(ccc3ccccc32)c1=O	IMP-1 inh 31.9, SUMO Mot1 rescue 321.8
CCCCc1ccc(S(=O)(=O)Nc2nnc(C)s2)cc1	none
O=C(CP(=O)(c1ccccc1)c1ccccc1)N/N=C/c1cc(Br)cc(Br)c1O	none
COC(=O)c1cc(N2C(=O)C3C(C2=O)C2(C)C=CC3(C)O2)ccc1Cl (stereo not drawn)	SUMO Mot1 rescue 425.2
Cc1ccc(C2=C(c3ccc([N+](=O)[O-])cc3)C(=O)OC2)cc1C	IMP-1 inh 13
COC(=O)[C@]1(C)CCC[C@@]2(C)C3CC[C@@]4(C)C[C@]3(CCC21)CC4=NO (stereo partly drawn)	none (no result: IMP-1 inh, NALP1 inh, PolyA inhibitor, VIM-2 inh)
COc1cc(C(O)c2nc3ccccc3s2)cc(OC)c1OC (stereo not drawn)	none

Screening data as filed in PubChem.
